Results from ChEMBL document CHEMBL1155804, “Brominated diterpenes with antibacterial activity from the red alga Sphaerococcus coronopifolius” (2008).
Converted amounts (≈) assume the structure as drawn.

Tests used:
Assay type in all cases: functional
Staphylococcus aureus [1] = experiment: Antibacterial activity against Staphylococcus aureus 1199B overexpressing NorA efflux pump after 18 hrs by MTT assay
In short: (§1)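 Broth microdilution MIC in Mueller-Hinton broth supplemented to 20 mg/L Ca2+ and 10 mg/L Mg2+. Overnight cultures were adjusted in 0.9% saline to 5 × 10^5 cfu against a McFarland standard, and the sample was serially diluted in broth. Plates included growth, sterile and 3.125% DMSO controls and were incubated 18 h at 37 °C. MICs were determined in duplicate.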

Staphylococcus aureus [2] = experiment: Antibacterial activity against epidemic methicillin-resistant Staphylococcus aureus 15 after 18 hrs by MTT assay; in short: as §1
Staphylococcus aureus [3] = experiment: Antibacterial activity against methicillin-resistant Staphylococcus aureus XU212 expressing TetK efflux pump after 18 hrs by MTT assay; conditions: XU212, 18 h; in short: as §1
Staphylococcus aureus [4] = experiment: Antibacterial activity against epidemic methicillin-resistant Staphylococcus aureus 16 expressing mecA after 18 hrs by MTT assay; in short: as §1
Staphylococcus aureus [5] = experiment: Antibacterial activity against Staphylococcus aureus ATCC 25923 after 18 hrs by MTT assay; conditions: ATCC 25923, 18 h; in short: as §1
Staphylococcus aureus [6] = experiment: Antibacterial activity against Staphylococcus aureus […] expressing MsrA macrolide efflux pump after 18 hrs by MTT assay; in short: as §1

Row | Compound | MIC (Staphylococcus aureus [1]) [µg/mL] | MIC (Staphylococcus aureus [2]) [µg/mL] | MIC (Staphylococcus aureus [3]) [µg/mL] | MIC (Staphylococcus aureus [4]) [µg/mL] | MIC (Staphylococcus aureus [5]) [µg/mL] | MIC (Staphylococcus aureus [6]) [µg/mL]
1 | CC(C)[C@@H]1CC[C@H](O)[C@H]2[C@H]3[C@@](C)(C=CC(=O)[C@]3(C)O)CC[C@@]21CBr | 0.5 (≈ 1.25 µM) | 0.5 (≈ 1.25 µM) | 1 (≈ 2.5 µM) | 0.25 (≈ 0.626 µM) | 0.5 (≈ 1.25 µM) | 1 (≈ 2.5 µM)
2 | CCn1cc(C(=O)O)c(=O)c2cc(F)c(N3CCNCC3)cc21 [NORFLOXACIN] | 32 (≈ 100 µM) | 0.5 (≈ 1.57 µM) | 8 (≈ 25.1 µM) | 128 (≈ 401 µM) | 0.5 (≈ 1.57 µM) | 1 (≈ 3.13 µM)
3 | CC(C)[C@@H]1C[C@H](O)C=C2[C@H]3[C@](C)(CC[C@@]21CBr)[C@@H](Br)CC[C@@]3(C)O | 16 (≈ 34.5 µM) | 16 (≈ 34.5 µM) | 16 (≈ 34.5 µM) | 16 (≈ 34.5 µM) | 16 (≈ 34.5 µM) | 16 (≈ 34.5 µM)
4 | CC(C)[C@@H]1CC[C@H](O)[C@H]2[C@H]3[C@](C)(CC[C@@]21CBr)[C@@H](Br)CC[C@]3(C)O | 1 (≈ 2.14 µM) | 2 (≈ 4.29 µM) | 2 (≈ 4.29 µM) | 1 (≈ 2.14 µM) | 2 (≈ 4.29 µM) | 2 (≈ 4.29 µM)
5 | CC(C)[C@@H]1C[C@H](OO)C=C2[C@@H]3[C@](C)(O)[C@@H](O)C[C@H](Br)[C@@]3(C)CC[C@@]21CBr | 16 (≈ 32.2 µM) | 16 (≈ 32.2 µM) | 16 (≈ 32.2 µM) | 16 (≈ 32.2 µM) | 32 (≈ 64.5 µM) | 16 (≈ 32.2 µM)
6 | CC(C)[C@@H]1C[C@H](OO)C=C2[C@@H]3[C@](C)(O)[C@H](O)C[C@H](Br)[C@@]3(C)CC[C@@]21CBr | 16 (≈ 32.2 µM) | 16 (≈ 32.2 µM) | 16 (≈ 32.2 µM) | 16 (≈ 32.2 µM) | 32 (≈ 64.5 µM) | 16 (≈ 32.2 µM)
7 | CC(C)[C@@H]1CC[C@H](O)[C@H]2[C@H]3[C@](C)(CC[C@@]21CBr)[C@@H](Br)CC(=O)[C@]3(C)O | 32 (≈ 66.6 µM) | 128 (≈ 267 µM) | 32 (≈ 66.6 µM) | 64 (≈ 133 µM) | 32 (≈ 66.6 µM) | 32 (≈ 66.6 µM)
